Results published in ChEMBL document CHEMBL1150050, “Antimutagenic agents from natural products” (J Nat Prod, 1992).
Calls of active or inactive are those of the source. The rule behind the calls is not given here.

Key:
Salmonella typhimurium [1] = assay: Toxicity in Salmonella Typhimurium TA98 at 75 to 300 ug/plate after 48 to 72 hrs in presence of liver S-9 fraction; format: organism-based; conditions: salmonella enterica subsp. enterica serovar typhimurium
In short: (§1)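 Toxicity plates were set up with bacteria, Ames S-9 preparation and test substance, with histidine in place of 2-aminoanthracene. They were mixed with top agar and incubated 48–72 h.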

Salmonella typhimurium [2] = assay: Toxicity in Salmonella Typhimurium TA100 at 75 to 300 ug/plate after 48 to 72 hrs in presence of liver S-9 fraction; format: organism-based; conditions: salmonella enterica subsp. enterica serovar typhimurium; in short: as §1
Salmonella typhimurium [3] = assay: Antimutagenic activity in Salmonella Typhimurium TA98 assessed as inhibition of 2-aminoanthracene-induced mutation at 75 ug/plate after 48 to 72 hrs by Ames assay in presence of liver S-9 fraction; format: functional, organism-based; conditions: Salmonella enterica subsp. enterica serovar Typhimurium
In short: (§2)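 Bacteria were combined with Ames S-9 metabolic activation preparation, test substance in DMSO and 2-aminoanthracene at 2.5 μg/plate, mixed with top agar and incubated 48–72 h. Mutagenicity inhibition was assessed relative to 2-aminoanthracene.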

Salmonella typhimurium [4] = assay: Antimutagenic activity in Salmonella Typhimurium TA98 assessed as inhibition of 2-aminoanthracene-induced mutation at 150 ug/plate after 48 to 72 hrs by Ames assay in presence of liver S-9 fraction; format: functional, organism-based; conditions: Salmonella enterica subsp. enterica serovar Typhimurium; in short: as §2
Salmonella typhimurium [5] = assay: Antimutagenic activity in Salmonella Typhimurium TA100 assessed as inhibition of ethyl methanesulfonate-induced mutation at 300 ug/plate after 48 to 72 hrs by Ames assay in presence of liver S-9 fraction; format: functional, organism-based; conditions: Salmonella enterica subsp. enterica serovar Typhimurium
Salmonella typhimurium [6] = assay: Antimutagenic activity in Salmonella Typhimurium TA100 assessed as inhibition of ethyl methanesulfonate-induced mutation at 32 to 300 ug/plate after 48 to 72 hrs by Ames assay in presence of liver S-9 fraction; format: functional, Salmonella enterica subsp. enterica serovar Typhimurium; design: scale not given: the % may be the effect or the level left
Salmonella typhimurium [7] = assay: Toxicity in Salmonella Typhimurium TA98 at 75 to 600 ug/plate after 48 to 72 hrs in presence of liver S-9 fraction; format: organism-based; conditions: salmonella enterica subsp. enterica serovar typhimurium; in short: as §1
Salmonella typhimurium [8] = assay: Toxicity in Salmonella Typhimurium TA100 at 75 to 600 ug/plate after 48 to 72 hrs in presence of liver S-9 fraction; format: organism-based; conditions: salmonella enterica subsp. enterica serovar typhimurium; in short: as §1

| Structure (SMILES) | Activity (Salmonella typhimurium [1]) | Activity (Salmonella typhimurium [2]) | Activity (Salmonella typhimurium [3]) | Activity (Salmonella typhimurium [4]) | Activity (Salmonella typhimurium [5]) | Activity (Salmonella typhimurium [6]) [%] | Activity (Salmonella typhimurium [7]) | Activity (Salmonella typhimurium [8]) |
| --- | --- | --- | --- | --- | --- | --- | --- | --- |
| CC1(C)[C@@H](Br)CC[C@]2(C)Oc3cc(Br)c(O)cc3C[C@@H]12 | Non-toxic | Non-toxic | Active | Active | Active | 80 | – | – |
| CC1(C)[C@@H](Br)CC[C@@]2(C)Oc3cc(Br)c(O)cc3C[C@@H]12 [CYMOBARBATOL] | Non-toxic | Non-toxic | Active | Active | Active | 80 | – | – |
| CC(C)=CCC/C(C)=C/Cc1cc(O)c(Br)cc1O [CYMOPOL] | – | – | – | – | – | – | Toxic | Toxic |
